# Experimental data as given in ChEMBL document CHEMBL4402517, “Rational modification of Mannich base-type derivatives as novel antichagasic compounds: Synthesis, in vitro and in vivo evaluation” (Bioorg Med Chem, 2019).
# Activity calls are given as the source filed them. The rule behind the calls is not given here.
# Columns and labels:
# [1] = test system: Trypanosoma cruzi; experiment: Inhibition of Trypanosoma cruzi MHOM/Pe/2011/Arequipa;DTU 5 epimastigote Fe-SOD at 25 uM
# In short: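 Fe-SOD excreted by exponentially growing T. cruzi Arequipa epimastigotes cultured in supplemented MTL at 28 °C. Protein quantified by Bradford. SOD activity measured by the Beyer–Fridovich method. IC50 from inhibition curves by nonlinear regression. Mean of three independent determinations ± standard deviation.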
# [2] = (§1) Toxicity in BALB/c mouse infected with Trypanosoma cruzi MHOM/Pe/2011/Arequipa;DTU 5 bloodstream trypomastigote assessed as change in serum aspartate aminotransferase level in acute phase at 20 mg/kg/day, po administered for 5 consecutive days starting from day 8 post infection and measured at day 14 post infection by biochemical analysis relative to control; format: organism-based; details: in vivo
# [3] = Toxicity in BALB/c mouse infected with Trypanosoma cruzi MHOM/Pe/2011/Arequipa;DTU 5 bloodstream trypomastigote assessed as increase in serum total bilirubin level in acute phase at 20 mg/kg/day, po administered for 5 consecutive days and measured on day 100 post infection by biochemical analysis relative to control; format: organism-based; details: in vivo
# [4] = as §1, with “alkaline phosphatase” for “aspartate aminotransferase”; format: organism-based; details: in vivo
# [5] = test system: Trypanosoma cruzi; experiment: Antitrypanosomal activity against Trypanosoma cruzi MHOM/Pe/2011/Arequipa;DTU 5 epimastigote assessed as effect on parasite glycolytic pathway by measuring change in succinate excretion after 72 hrs by H NMR method; format: functional, organism-based
# In short: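 Cells were spun at 800 × g for 10 min and culture supernatants analysed by 1H NMR. Catabolite peaks were expressed as % variation versus untreated parasites.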
# [6] = as §1, with “increase” for “change”; format: organism-based; details: in vivo
# [7] = Mutagenecity against Salmonella typhimurium TA1535 assessed as number of colonies at 66.7 ug/plate in presence of Sprague-Dawley rat S9 measured after 48 hrs by Ames test (reference value: 5 +/- 3.6); format: toxicity, subcellular; details: salmonella enterica subsp. enterica serovar typhimurium, s9, 48 h
# [8] = Mutagenecity against Salmonella typhimurium TA1535 assessed as number of colonies at 200 ug/plate in absence of Sprague-Dawley rat S9 measured after 48 hrs by Ames test (reference value: 13.3 +/- 2.5); format: toxicity; details: salmonella enterica subsp. enterica serovar typhimurium, s9, 48 h
# [9] = Mutagenecity against Salmonella typhimurium TA 100 assessed as number of colonies at 66.7 ug/plate in absence of Sprague-Dawley rat S9 with metabolic activation measured after 48 hrs by Ames test (reference value: 35.7 +/- 0.6); format: toxicity; details: salmonella enterica subsp. enterica serovar typhimurium, s9, 48 h
# [10] = Mutagenecity against Salmonella typhimurium TA 102 assessed as number of colonies at 7.4 ug/plate in presence of Sprague-Dawley rat S9 with metabolic activation measured after 48 hrs by Ames test (reference value: 72 +/- 1); format: toxicity, subcellular; details: salmonella enterica subsp. enterica serovar typhimurium, s9, 48 h
# [11] = Mutagenecity against Salmonella typhimurium TA 100 assessed as number of colonies at 22.2 ug/plate in presence of Sprague-Dawley rat S9 with metabolic activation e measured after 48 hrs by Ames test (reference value: 47.3 +/- 5.7); format: toxicity, subcellular; details: salmonella enterica subsp. enterica serovar typhimurium, s9, 48 h
# [12] = Mutagenecity against Salmonella typhimurium TA 100 assessed as number of colonies at 7.4 ug/plate in presence of Sprague-Dawley rat S9 with metabolic activation measured after 48 hrs by Ames test (reference value: 47.3 +/- 5.7); format: toxicity, subcellular; details: salmonella enterica subsp. enterica serovar typhimurium, s9, 48 h
# [13] = Mutagenecity against Salmonella typhimurium TA97a assessed as number of colonies at 22.2 ug/plate in presence of Sprague-Dawley rat S9 with metabolic activation measured after 48 hrs by Ames test (reference value: 55 +/- 7.1); format: toxicity, subcellular; details: salmonella enterica subsp. enterica serovar typhimurium, s9, 48 h
# [14] = Mutagenecity against Salmonella typhimurium TA97a assessed as number of colonies at 200 ug/plate in presence of Sprague-Dawley rat S9 with metabolic activation measured after 48 hrs by Ames test (reference value: 55 +/- 7.1); format: toxicity, subcellular; details: salmonella enterica subsp. enterica serovar typhimurium, s9, 48 h
# [15] = as §1, with “trypomastigotes” for “trypomastigote”, “decrease” for “change”; format: organism-based; set-up: scale not given: the % may be the effect or the level left; details: in vivo
# [16] = Mutagenecity against Salmonella typhimurium TA97a assessed as number of colonies at 66.7 ug/plate in presence of Sprague-Dawley rat S9 with metabolic activation measured after 48 hrs by Ames test (reference value: 55 +/- 7.1); format: toxicity, subcellular; details: salmonella enterica subsp. enterica serovar typhimurium, s9, 48 h
# [17] = Mutagenecity against Salmonella typhimurium TA97a assessed as number of colonies at 7.4 ug/plate in presence of Sprague-Dawley rat S9 with metabolic activation measured after 48 hrs by Ames test (reference value: 55 +/- 7.1); format: toxicity, subcellular; details: salmonella enterica subsp. enterica serovar typhimurium, s9, 48 h
# [18] = Mutagenecity against Salmonella typhimurium TA97a assessed as number of colonies at 66.7 ug/plate in absence of Sprague-Dawley rat S9 […] measured after 48 hrs by Ames test ( Rvb = 37 +/- 6.5); format: toxicity; details: salmonella enterica subsp. enterica serovar typhimurium, s9, 48 h
# [19] = Mutagenecity against Salmonella typhimurium TA 102 assessed as number of colonies at 7.4 ug/plate in absence of Sprague-Dawley rat S9 with metabolic activation measured after 48 hrs by Ames test (reference value: 78.7 +/- 7.8); format: toxicity; details: salmonella enterica subsp. enterica serovar typhimurium, s9, 48 h
# [20] = Mutagenecity against Salmonella typhimurium TA 102 assessed as number of colonies at 22.2 ug/plate in presence of Sprague-Dawley rat S9 with metabolic activation measured after 48 hrs by Ames test (reference value: 72 +/- 1); format: toxicity, subcellular; details: salmonella enterica subsp. enterica serovar typhimurium, s9, 48 h
# [21] = Mutagenecity against Salmonella typhimurium TA1535 assessed as number of colonies at 22.2 ug/plate in presence of Sprague-Dawley rat S9 measured after 48 hrs by Ames test (reference value: 5 +/- 3.6); format: toxicity, subcellular; details: salmonella enterica subsp. enterica serovar typhimurium, s9, 48 h
# [22] = Mutagenecity against Salmonella typhimurium TA 102 assessed as number of colonies at 66.7 ug/plate in absence of Sprague-Dawley rat S9 with metabolic activation measured after 48 hrs by Ames test (reference value: 78.7 +/- 7.8); format: toxicity; details: salmonella enterica subsp. enterica serovar typhimurium, s9, 48 h
# [23] = Mutagenecity against Salmonella typhimurium TA98 assessed as number of colonies at 22.2 ug/plate in presence of Sprague-Dawley rat S9 measured after 48 hrs by Ames test (reference value: 4 +/- 2); format: toxicity, subcellular; details: salmonella enterica subsp. enterica serovar typhimurium, s9, 48 h
# [24] = Mutagenecity against Salmonella typhimurium TA97a assessed as number of colonies at 200 ug/plate in absence of Sprague-Dawley rat S9 […] measured after 48 hrs by Ames test ( Rvb = 37 +/- 6.5); format: toxicity; details: salmonella enterica subsp. enterica serovar typhimurium, s9, 48 h
# [25] = Mutagenecity against Salmonella typhimurium TA1535 assessed as number of colonies at 7.4 ug/plate in absence of Sprague-Dawley rat S9 measured after 48 hrs by Ames test (reference value: 13.3 +/- 2.5); format: toxicity; details: salmonella enterica subsp. enterica serovar typhimurium, s9, 48 h
# [26] = Mutagenecity against Salmonella typhimurium TA98 assessed as number of colonies at 200 ug/plate in presence of Sprague-Dawley rat S9 measured after 48 hrs by Ames test (reference value: 4 +/- 2); format: toxicity, subcellular; details: salmonella enterica subsp. enterica serovar typhimurium, s9, 48 h
# [27] = Mutagenecity against Salmonella typhimurium TA1535 assessed as number of colonies at 200 ug/plate in presence of Sprague-Dawley rat S9 measured after 48 hrs by Ames test (reference value: 5 +/- 3.6); format: toxicity, subcellular; details: salmonella enterica subsp. enterica serovar typhimurium, s9, 48 h
# [28] = Mutagenecity against Salmonella typhimurium TA 102 assessed as number of colonies at 200 ug/plate in presence of Sprague-Dawley rat S9 with metabolic activation measured after 48 hrs by Ames test (reference value: 72 +/- 1); format: toxicity, subcellular; details: salmonella enterica subsp. enterica serovar typhimurium, s9, 48 h
smiles,measurement,setting,value
O=C(CCN1CCN(c2ccc(C(F)(F)F)cc2)CC1)c1ccc(O)cc1,inhibition,[1],Active
same,Activity,[2],> 10%
same,Activity,[3],> 40%
O=C(Cn1ccnc1[N+](=O)[O-])NCc1ccccc1 [BENZNIDAZOLE],Activity,[4],> 10%
same,Activity,[5],Active
same,Activity,[6],<= 20%
O=C(CCN1CCN(c2ccc(Cl)cc2)CC1)c1ccc(O)cc1,Activity,[7],3.3
same,Activity,[8],4
same,Activity,[9],38
same,Activity,[10],75
same,Activity,[11],47.3
same,Activity,[12],44.7
same,Activity,[13],38.3
same,Activity,[14],41
same,Activity,[15],<= 10%
same,Activity,[16],44
same,Activity,[17],44.3
same,Activity,[18],31.3
same,Activity,[19],72
same,Activity,[20],84.7
same,Activity,[21],3
same,Activity,[22],73.3
same,Activity,[23],4
same,Activity,[24],32.3
same,Activity,[25],2.3
same,Activity,[26],2.7
same,Activity,[27],7
same,Activity,[28],78
